Results reported in ChEMBL document CHEMBL4715720, “Synthetic strategy and antiviral evaluation of diamide containing heterocycles targeting dengue and yellow fever virus” (Eur J Med Chem, 2016).

How the values were obtained:
[1] = (§1) Selectivity index, ratio of CC50 for African green monkey Vero-B cells infected with Dengue virus serotype 2 assessed as inhibition of cell growth to EC50 for Dengue Virus serotype 2 infected in Vero-B cells assessed as inhibition of virus-induced cytopathogenic effect incubated for 7 days by methylene blue staining based visual analysis; assay type: toxicity; conditions: read-out: Ratio CC50/EC50
[2] = Cytotoxicity against African green monkey Vero-B cells infected with Yellow fever virus assessed as inhibition of cell growth after 7 days by methylene blue staining based visual analysis; conditions: chlorocebus aethiops, time 7 day
Summary of the method: (§2)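 Yellow fever virus was tested in Vero-B cells of the ATCC CCL-81 line. EC50 is the concentration giving 50% inhibition of virus-induced CPE. CC50 is the concentration giving 50% inhibition of cell growth. The original μg/mL data were converted to μM.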

dengue virus type 2 = test: Antiviral activity against Dengue virus serotype 2 infected in Vero-B cells assessed as inhibition of virus-induced cytopathogenic effect after 7 days by methylene blue staining based visual analysis; assay type: functional, organism-based; conditions: 168 h
Summary of the method: (§3)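 Dengue virus serotype 2 was tested in green monkey kidney Vero-B cells from the ECACC line. EC50 is the concentration that inhibits virus-induced CPE by 50%. CC50 is the concentration that inhibits cell growth by 50%. Values were first obtained in μg/mL and then recalculated to μM.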

[3] = as §1, with “Yellow fever” for “Dengue”, “virus” for “virus serotype 2”, “Yellow fever virus” for “Dengue Virus serotype 2”; assay type: toxicity; conditions: read-out: Ratio CC50/EC50
Yellow fever virus = test: Antiviral activity against Yellow fever virus infected in Vero-B cells assessed as inhibition of virus-induced cytopathogenic effect after 7 days by methylene blue staining based visual analysis; assay type: functional, organism-based; conditions: 168 h; summary of the method: as §2
[4] = Cytotoxicity against African green monkey Vero-B cells infected with Dengue virus serotype 2 assessed as inhibition of cell growth after 7 days by methylene blue staining based visual analysis; conditions: chlorocebus aethiops, time 7 day; summary of the method: as §3

Row | SMILES | selectivity ratio at 168 h [1] | selectivity ratio at 168 h [3] | further results
1 | Cc1ccc(NC(=O)c2nccnc2C(=O)Nc2ccc(C)cc2-c2ccsc2)cc1 | > 29 |  | 
2 | O=C(NCc1ccccc1-c1ccsc1)c1ccccc1C(=O)Nc1ccc(F)cc1 | 17 | 53 | CC50 at 168 h [2]: 75 µM; EC50 (dengue virus type 2): 3 µM; EC50 (Yellow fever virus): 1.4 µM; CC50 at 168 h [4]: 50 µM
3 | Cc1ccc(NC(=O)c2ccccc2C(=O)Nc2ccc(F)cc2)c(-c2cc(C)n[nH]2)c1 | > 235 |  | 
4 | Cc1ccc(NC(=O)c2nccnc2C(=O)Nc2ccccc2-c2cc(C)n[nH]2)cc1 |  | > 34 | 
5 | Cc1ccc(NC(=O)c2ccccc2C(=O)Nc2ccc(C)cc2-c2ccsc2)cc1 | 41 |  | 
6 | Cc1ccc(NC(=O)c2nccnc2C(=O)Nc2ccc(C)cc2-c2cc(C)n[nH]2)cc1 | > 235 |  | 
7 | Cc1ccc(NC(=O)c2nccnc2C(=O)Nc2ccc(F)cc2)c(-c2cccs2)c1 |  | 5 | 
8 | Cc1ccc(NC(=O)c2nccnc2C(=O)Nc2ccc(C)cc2-c2cccs2)cc1 | > 235 |  | 
